Laboratory results published in the EternaBench riboswitch data.

System: MS2 coat protein
Experiment: apparent Kd, MS2 coat protein; higher = weaker binding; RNA-MaP array; FMN 200 µM where present
Procedure, shortened: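 SNAP-549-labelled MS2 coat protein, doubled from 0.7 or 1.5 nM to 3 µM, was titrated over designs transcribed by stalled E. coli RNA polymerase on Illumina sequencing-chip clusters. Titrations were run without and then with constant ligand in 100 mM Tris-HCl pH 7.5, 80 mM KCl, 4 mM MgCl2, BSA, DTT, yeast tRNA and Tween-20. The apparent Kd is the median of filtered per-cluster fits to green signal normalised to red-channel RNA signal and control-cluster median Fmax.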

[1] = designed as: OFF switch for flavin mononucleotide, no ligand
[2] = ligand present: flavin mononucleotide, designed as: OFF switch for flavin mononucleotide
[3] = designed as: ON switch for flavin mononucleotide, no ligand
[4] = ligand present: flavin mononucleotide, designed as: ON switch for flavin mononucleotide

Row | Sequence | apparent Kd [1] | apparent Kd [2] | apparent Kd [3] | apparent Kd [4]
1 | UAUAUAUAGUAAGGAUAUGUAAUAAUUUUAUAAACAGAAGGUACUGACAUGAGGAUCACCCAUGUUUUAGUGUGGGCAUGUAGA | 83.9 nM | 151 nM | – | –
2 | AAUUCACAUGAGGAUCACCCAUGUCAGGAUAUGGUUUCACGUGUUUCGGUGCUUGAGGCCAGAAGGGACAGCUA | 67 nM | 98.6 nM | – | –
3 | UAUUAGUAAGGAUAUCCUUGCAUGGACGAAAGUCCAUGCAAGGAGAAGGUACAUGAGGAUCACCCAUGUUCAUU | 17.2 nM | 17.9 nM | – | –
4 | CAGCUCUGAGGAUAUCCACCCUCGUACAUGAGGAUCACCCAUGUUUCCCUCUGGGCUUUCGGAGAAGGCAGGUAUC | 59.1 nM | 55.3 nM | – | –
5 | UGGUACUAGGGAGGAUAUUGGAAGAUACAUGAGGAUCACCCAUGUUUAAGAAUGCCGAGAGGCAACUAGAAGGCCCUAGUACCU | – | – | 8.37 nM | 5.09 nM
6 | UAAAAGCUAGGAUAUACAUGAGGAUCACCCAUGUACCGGCUUGGCCCUGGUCCUAAAUGUAGAAGGAGCACGCC | 15.2 nM | 23.9 nM | – | –
7 | AUUUUAAUAUAGGAUAUCGAAUUUAUUAAUUAUCGAGAAGGAUAAACAUGAGGAUCACCCAUGUGGUAUCAUGG | 210 nM | 274 nM | – | –
8 | GACGGUGAUGUAGGAUAUACGCUGGAAUACAGCGUAGAAGGACAUGAGGAUCACCCAUGUAAAGUGUCUCCGAAUAACACCGUC | 35.3 nM | 68.6 nM | – | –
9 | AAAUAGCGAGGAUAUACAUGAGGAUCACCCAUGUGGACUGAUGUCGCAUGUUUCAGUGGUAGAAGGUGCUCAAA | 136 nM | 299 nM | – | –
10 | GUCAGCUCGUGAGGAUAUACCACACUGCUUCGGCAGUGUAUUAAGAUCACAUGAGGAUCACCCAUGUAGAAGGCACGAGCUGAU | 6.32 nM | 34.2 nM | – | –
11 | UGUCGGAGCAGAGGAUAUUACAUGAGGAUCACCCAUGUAUGAACCAAUAGCUGGAAACAGCAAUGUAAGAAGGCUGCUCCGCCA | 11.8 nM | 187 nM | – | –
12 | UGGGACGUGGGAGGAUAUCGGCCUGUAACAGUACGAGAAGGCCCAGUCCAAUAACAGACGGACAUGAGGAUCACCCAUGUCUCA | – | – | 43.2 nM | 14.3 nM
13 | UUACUAUUGGAGAAGGGUCGAUCAUAUAGAAUGACAGGAUAUCCAACAUGAGGAUCACCCAUGUGUCACCCAUAUGAGGAUCAC | 34.3 nM | 52.4 nM | – | –
14 | GAUAAUAUAGGAUAUACAUGAGGAUCACCCAUGUCCCGAUAUUAGGAGGACCUCCUCGGUAGAAGGAUAUGUGC | 129 nM | 131 nM | – | –
15 | AAAUUUAACGAAGGAUAUGCUGACAUGAGGAUCACCCAUGUGUGCCUUGUGUUACUGAUUAGGUUGCAGAAGGUCGUAUACAUA | 230 nM | 948 nM | – | –
16 | UUUUAACAUGAGGAUCACCCAUGUGAGGAUAUCGAAAUUUAUAUUAAUAUUUUUAAUACGAGAAGGCACAUUUU | 47.2 nM | 73.6 nM | – | –
17 | GUAGCAUACCGAGGAUAUCUAUCCCGGAAACGGACAUGAGGAUCACCCAUGUGGCGAAAGCCUUGGGAGAAGGCGGAAUGCUAC | – | – | 46.7 nM | 17.2 nM
18 | GUGGUUGUCGUAGGAUAUGUAGGAUAUUCCUACAUGAGGAUCACCCAUGUUAGCAUGGAAGAAGGACAGAAGGACGAUGACCAG | – | – | 904 nM | 15.1 nM
19 | GAUUCGCGUGAGAAGGACAUGAGGAUCACCCAUGUAGGAUAUCACGGUCCGUAGAGGAUUUCAAACCGUACUGGGUCAUAGUGU | – | – | 14.4 nM | 6.56 nM
20 | AAAUAGUUACAGAAGGGCAUUUAUAAUUAUCAUUACUCUUACUAUGUUUGCAGGAUAUGUUUAACAUGAGGAUCACCCAUGUAC | – | – | 20.4 nM | 14.1 nM
21 | UAUUAUAGCAGUGUAUUAAGAUCACAUGAGGAUCACCCAUGUAGAAGGUAUAAGCAAUAUGCUAAUAAGGAUAUACAACACUGC | 8.13 nM | 27.5 nM | – | –

Row | Sequence | apparent Kd [1] | apparent Kd [2] | apparent Kd [3] | apparent Kd [4]
22 | UAAUAAUAAUAAUAAUGCUGACAUACAUGAGGAUCACCCAUGUAGGAUAUCGUCAGGAAUACUGACGAGAAGGACAUAGUCAGC | 15.4 nM | 17.4 nM | – | –
23 | UUGGUGUACGUAGGAUAUGUAGGAUAUUCCUACAUGAGGAUCACCCAUGUUUACAUGGAAGAAGGACAGAAGGACGUGCACCAU | – | – | 1280 nM | 15.2 nM
24 | GUAAAUGGUAUGGCUUCGACCACACAGGAUAUGAAAAUGUACAUGAGGAUCACCCAUGUUCUGAAUCAGAAGGGUGAUGGACGG | – | – | 20.7 nM | 6.74 nM
25 | AACUGACAUGAGGAUCACCCAUGUCAGGAUAUGACUUCAAAAUAAAAAUAAAAUGAUGUCAGAAGGGACAUGGA | 22.6 nM | 36.1 nM | – | –
26 | GCGCAAGCAUGAGGAUAUGUAUUAAAUAAUAAUACAGAAGGCAUGUCAAAUGACAUGAGGAUCACCCAUGUUGGCAAAAUGCGC | – | – | 45.8 nM | 10.5 nM
27 | CUCCUGUAAGGAUAUCUGACAAGUGACGAAAGUCACAGUUCAGAGAAGGUACAUGAGGAUCACCCAUGUAGAAC | 32.2 nM | 139 nM | – | –
28 | GGCUCAUUGACAUUAAUGUGCAGACAGGAUAUCCACCGCGGUUCCUACAUGAGGAUCACCCAUGUGGAGAAGGGUCGCUAAUGG | 16.1 nM | 43.6 nM | – | –
29 | UCGGCGCGAGGAUAUGCGGUUCCUGCUUCGGGCCGGAGCGUACAUGAGGAUCACCCAUGUAGAAGGCGCGCCGC | 14.2 nM | 14.6 nM | – | –
30 | AUAUGAGAAGCAGGAUAUGUGAAAAAAAAACAUACAGAAGGGUUUAUGGGACAACAUGAGGAUCACCCAUGUUCUCUGUGAUGA | – | – | 65.2 nM | 71 nM
31 | GUCCGAAGGGAGAAGGGCUAGGAGGUCCAGCUUAUGUGUGUUGCAACAUGAGGAUCACCCAUGUAGCAGGAUAUCCCUUGUACA | 54.2 nM | 267 nM | – | –
32 | GUAUAUAUGAGGUAGGAUAUCCAAAAUAAAACAUGAGGAUCACCCAUGUAAAUAAAUAAUAAAUGGGAGAAGGACCACAUAUAUAC | – | – | 30.8 nM | 13.8 nM
33 | GGGUACGUUUCGUAGCAGUGUCAUCGAGAAGGCCCUGACAUGAGGAUCACCCAUGUUGUUACAUGGGAGGAUAUCGAUGAUUUU | – | – | 19.1 nM | 6.06 nM
34 | GUUGUGUAAGGAGGAUAUGAGCUGAAACUCUUACAUGAGGAUCACCCAUGUCCGUAACUCAGGCAUCAGAAGGCCUAACGCAUU | – | – | 686 nM | 23 nM
35 | CUUUCGUGAGGAUAUCAGUAGUAAAUAAAUAAAAUUACUACUGAGAAGGCACAUGAGGAUCACCCAUGUUCCUU | 11.8 nM | 18.5 nM | – | –
36 | ACAAAUGGAGGAUAUACAUGAGGAUCACCCAUGUAUAUCCUACAUAUGUGAUAAAAAUGUAGAAGGCCAUUUGA | 11.6 nM | 10.8 nM | – | –
37 | UGAGCCGGCACUGAGGAUAUUCAUAAUAAAACAUGAGGAUCACCCAUGUAGGCCAGAAGGCCUUGGGAGAAGGCAGGUCGGCUCA | – | – | 257 nM | 23.3 nM
38 | UGCAGACAUGAGGAUCACCCAUGUCAGGAUAUUGGACUAUGCAAUGUAUUGUUAGUACCAAGAAGGGACCCGUC | 31.8 nM | 27.2 nM | – | –
39 | AAAUCGCAAGGAUAUCGUCAGUCUGACAUGAGGAUCACCCAUGUUAUCUUGGUAUCAGAGCGAGAAGGUGCAAAGU | 13 nM | 13.9 nM | – | –
40 | UUUUUGUGAGGAUAUACGUAGUAGAACAAUAGUACUACUACGUAGAAGGCACAUGAGGAUCACCCAUGUUCCUC | 47.6 nM | 339 nM | – | –
41 | UUUGAUGUUGAGGAUAUGCUUUUUUUUAUUAUAGCAGAAGGCGAUACAUGAGGAUCACCCAUGUUCAUGGCUUU | 12.8 nM | 15.5 nM | – | –
42 | GUCCUACAUGAGGAUCACCCAUGUCAGGAUAUGUAGCGUCCGGGCCAUAAGGCUCGGAGCAGAAGGGACAGGUG | 13.8 nM | 18.2 nM | – | –
